ChEMBL document CHEMBL1156604 (Bioorg Med Chem Lett, 2008)

How the values were obtained:
Mu-type opioid receptor = Mu-type opioid receptor (Homo sapiens, UniProt P35372); assay: Displacement of [3H]DAMGO from human mu opioid receptor expressed in CHO cell membrane; assay type: cell membranes
[1] = biological target: Delta-type opioid receptor (Homo sapiens, UniProt P41143); assay: Displacement of [3H]Naltindole from human delta opioid receptor expressed in CHO cell membrane; assay type: cell membranes
Outline: (§1)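 Compounds were tested as hydrochloride salts in competition binding against the tritiated radioligand on CHO cell membranes. Ki values are given ± SEM.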

[2] = biological target: Kappa-type opioid receptor (Homo sapiens, UniProt P41145); assay: Displacement of [3H]U69593 from human kappa opioid receptor expressed in CHO cell membrane; assay type: cell membranes; outline: as §1
Homo sapiens [3] = organism: Homo sapiens; assay: Selectivity ratio of Ki for human kappa opioid receptor to Ki for human delta opioid receptor
Homo sapiens [4] = organism: Homo sapiens; assay: Selectivity ratio of Ki for human mu opioid receptor to Ki for human delta opioid receptor
Homo sapiens [5] = organism: Homo sapiens; assay: Selectivity ratio of Ki for human mu opioid receptor to Ki for human kappa opioid receptor

Mu-type opioid receptor, sequence (P35372 whole entry): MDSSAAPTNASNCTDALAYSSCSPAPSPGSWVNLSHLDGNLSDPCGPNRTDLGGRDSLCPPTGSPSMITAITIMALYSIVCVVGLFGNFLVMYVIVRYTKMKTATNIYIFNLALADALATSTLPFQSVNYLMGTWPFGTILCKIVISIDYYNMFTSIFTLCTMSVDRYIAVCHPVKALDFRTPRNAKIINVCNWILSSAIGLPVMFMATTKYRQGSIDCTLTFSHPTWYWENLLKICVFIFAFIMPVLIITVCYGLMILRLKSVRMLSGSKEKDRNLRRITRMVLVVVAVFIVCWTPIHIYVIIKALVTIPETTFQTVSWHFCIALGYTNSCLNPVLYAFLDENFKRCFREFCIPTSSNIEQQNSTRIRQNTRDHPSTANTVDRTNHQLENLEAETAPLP
Kappa-type opioid receptor, sequence (P41145 whole entry): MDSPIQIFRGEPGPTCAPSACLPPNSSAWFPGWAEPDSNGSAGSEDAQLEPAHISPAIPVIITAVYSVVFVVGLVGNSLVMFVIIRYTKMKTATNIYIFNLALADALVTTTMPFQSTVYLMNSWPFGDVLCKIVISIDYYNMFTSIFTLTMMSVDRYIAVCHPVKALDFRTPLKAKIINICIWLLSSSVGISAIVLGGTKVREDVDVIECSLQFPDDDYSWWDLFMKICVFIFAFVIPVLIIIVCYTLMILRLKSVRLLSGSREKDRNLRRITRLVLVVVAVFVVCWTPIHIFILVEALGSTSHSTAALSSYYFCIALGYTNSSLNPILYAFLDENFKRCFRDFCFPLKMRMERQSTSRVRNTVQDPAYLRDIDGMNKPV
Delta-type opioid receptor, sequence (P41143 whole entry): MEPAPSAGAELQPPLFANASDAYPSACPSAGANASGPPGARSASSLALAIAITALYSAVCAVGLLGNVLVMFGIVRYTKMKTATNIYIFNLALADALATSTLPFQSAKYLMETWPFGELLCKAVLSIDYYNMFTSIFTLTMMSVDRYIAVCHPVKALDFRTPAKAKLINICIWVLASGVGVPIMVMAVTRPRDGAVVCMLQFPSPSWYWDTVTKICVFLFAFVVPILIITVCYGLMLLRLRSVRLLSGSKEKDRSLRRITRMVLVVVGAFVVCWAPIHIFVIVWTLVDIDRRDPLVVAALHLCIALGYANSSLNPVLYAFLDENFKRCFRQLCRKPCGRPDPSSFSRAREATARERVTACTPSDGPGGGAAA

Structure (SMILES) | Ki (Mu-type opioid receptor) [nM] | Ki [1] [nM] | Ki [2] [nM] | Ratio Ki (Homo sapiens [3]) | Ratio Ki (Homo sapiens [4]) | Ratio Ki (Homo sapiens [5])
O=C(Cc1ccc(-c2ccccc2)cc1)Oc1ccc2c(c1)[C@@]13CCCC[C@@]1(O)[C@@H](C2)N(CC1CCC1)CC3 | 2.7 | 190 | 0.87 | 3.1 | 218 | 1
COc1ccc(CC(=O)Oc2ccc3c(c2)[C@@]24CCCC[C@@]2(O)[C@@H](C3)N(CC2CCC2)CC4)cc1 | 0.22 | 23 | 0.21 | 1 | 110 | 1
Oc1ccc2c(c1)[C@@]13CCCC[C@@]1(O)[C@@H](C2)N(CC1CCC1)CC3 [BUTORPHANOL] |  |  | 0.12 |  |  | 
O=[N+]([O-])c1ccc(Oc2ccc3c(c2)[C@@]24CCCC[C@@]2(O)[C@@H](C3)N(CC2CCC2)CC4)cc1 | 16 | 1500 | 28 | 1 | 94 | 1.8
OCCCOc1ccc2c(c1)[C@@]13CCCC[C@@]1(O)[C@@H](C2)N(CC1CCC1)CC3 | 18 | 490 | 8.6 | 2.1 | 57 | 1
C[C@H]1[C@H]2Cc3ccc(C(=O)N(C)CCc4ccc(-c5ccccc5)cc4)cc3[C@@]1(C)CCN2CC1CC1 | 6.7 | 12 | 11 | 1 | 1.8 | 1.6
O=C(COc1ccccc1)Oc1ccc2c(c1)[C@@]13CCCC[C@@]1(O)[C@@H](C2)N(CC1CCC1)CC3 | 0.061 | 22 | 0.048 | 1.3 | 458 | 1
O=C(Oc1ccc2c(c1)[C@@]13CCCC[C@@]1(O)[C@@H](C2)N(CC1CCC1)CC3)c1ccc(-c2ccccc2)cc1 | 15 | 690 | 18 | 1 | 46 | 1
Nc1ccc(Oc2ccc3c(c2)[C@@]24CCCC[C@@]2(O)[C@@H](C3)N(CC2CCC2)CC4)cc1 | 3.9 | 930 | 5.2 | 1 | 240 | 1.3
NC(=O)COc1ccc2c(c1)[C@@]13CCCC[C@@]1(O)[C@@H](C2)N(CC1CCC1)CC3 | 55 | 760 | 67 | 1 | 11 | 1.2
O[C@@]12CCCC[C@@]13CCN(CC1CCC1)[C@@H]2Cc1ccc(OCc2ccccc2)cc13 | 21 | 670 | 28 | 1 | 32 | 1.3
Cc1ccc(C(C)C(=O)Oc2ccc3c(c2)[C@@]24CCCC[C@@]2(O)[C@@H](C3)N(CC2CCC2)CC4)cc1 (some centres undefined) | 2.3 | 96 | 1.3 | 1.9 | 74 | 1
O=C(Cc1ccccc1)Oc1ccc2c(c1)[C@@]13CCCC[C@@]1(O)[C@@H](C2)N(CC1CCC1)CC3 | 0.32 | 63 | 0.48 | 1 | 197 | 1.5
O[C@@]12CCCC[C@@]13CCN(CC1CCC1)[C@@H]2Cc1ccc(OCCc2ccccc2)cc13 | 10 | 500 | 9 | 1 | 56 | 1
